Source: PubChem BioAssay (several laboratories)
In the library only some 1.6% were active in any assay of this set; here they are far more common.
Dynein transport: inhibitors of GR-EGFP nuclear translocation, primary screen, dynein cargo transport inhibitor project, imaging, high-content, 3617.4 mouse cells; 220,000 tested, 0.47% active; z-score, hits read low; test concentration mostly 20 µM; stimulated with dexamethasone, 1 µM; stronger effect = lower value;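 active = plate z-score of nuclear minus cytoplasmic receptor signal below a set negative limit, without overly bright fluorescence or cell loss, cut at about -3.5 in these data, passing the limit was not always enough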;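 note: z-score of nuclear minus cytoplasmic ring GR-EGFP intensity difference per well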
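Buffer or medium: tet-free, stripped-serum medium; Also added: dexamethasone, 1.0 µM final; Technique: high-content fluorescence imaging after fixation; Times: 48 h induction, 1 h compound, 30 min dex at 37 °C; Read-out: per-cell GR-EGFP intensity, nucleus versus surrounding cytoplasmic ring, well-averaged.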
TLR4 MyD88 comp: inhibitors of TLR4-MyD88 association in cells, primary screen, cell-based, HeLa CL3-4, BLA complementation, FRET ratio. Toll-like receptor 4 (Homo sapiens) + Myeloid differentiation primary response protein …. HeLa CL3-4 TLR4/MyD88 BLA complementation. inhibition, % at 8.4 µM. 200,000 tested, 0.18% active. AID 861, 2007; in the data active = inhibition above about 25%;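 note: 0% = vehicle and 100% = reference inhibitor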
TLR9-MyD88 inh: inhibitors of TLR9-MyD88 association in cells, primary screen, cell-based, CHO, BLA complementation, fluorescence; CCF4 FRET ratio; AID 504734, 2011; Toll-like receptor 9 (Homo sapiens) + Myeloid differentiation primary response protein …; 340,000 tested, 0.21% active; inhibition, % at 4.98 µM;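 active = inhibition above the mean over all tested compounds plus 3 SD, cut at about 21% in these data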;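 note: 0% = DMSO only wells and 100% = clavulanate BLA inhibitor control wells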
ABHD5 PLIN5 PPI: ABHD5-PLIN5 interaction inhibitors, primary screen, cell lysate, split luciferase complementation, luminescence; inhibition, % at 4 µM; Split G. princeps luciferase complementation, 4 h; 360,000 tested, 0.78% active; Perilipin-5 (Homo sapiens) + 1-acylglycerol-3-phosphate O-acyltransferase ABHD5 (Homo …;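 active = inhibition above the mean inhibition across every tested compound plus 3 SD, cut at about 22% in these data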;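 note: 0% = DMSO only wells and the 100% control is not disclosed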
Target sequence (Q00G26 whole entry, looked up): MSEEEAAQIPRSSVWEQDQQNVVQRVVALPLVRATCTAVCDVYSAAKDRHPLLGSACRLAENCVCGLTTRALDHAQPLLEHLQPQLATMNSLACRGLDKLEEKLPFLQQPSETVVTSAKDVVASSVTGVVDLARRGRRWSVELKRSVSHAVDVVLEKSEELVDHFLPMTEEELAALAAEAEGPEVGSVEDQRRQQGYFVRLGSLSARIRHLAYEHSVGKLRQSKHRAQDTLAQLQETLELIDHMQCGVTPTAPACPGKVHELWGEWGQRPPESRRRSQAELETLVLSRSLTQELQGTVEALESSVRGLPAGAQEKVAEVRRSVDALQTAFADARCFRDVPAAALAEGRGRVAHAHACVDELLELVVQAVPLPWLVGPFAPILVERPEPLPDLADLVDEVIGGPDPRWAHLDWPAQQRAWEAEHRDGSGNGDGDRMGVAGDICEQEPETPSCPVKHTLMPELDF
Target sequence (Q8WTS1 whole entry, looked up): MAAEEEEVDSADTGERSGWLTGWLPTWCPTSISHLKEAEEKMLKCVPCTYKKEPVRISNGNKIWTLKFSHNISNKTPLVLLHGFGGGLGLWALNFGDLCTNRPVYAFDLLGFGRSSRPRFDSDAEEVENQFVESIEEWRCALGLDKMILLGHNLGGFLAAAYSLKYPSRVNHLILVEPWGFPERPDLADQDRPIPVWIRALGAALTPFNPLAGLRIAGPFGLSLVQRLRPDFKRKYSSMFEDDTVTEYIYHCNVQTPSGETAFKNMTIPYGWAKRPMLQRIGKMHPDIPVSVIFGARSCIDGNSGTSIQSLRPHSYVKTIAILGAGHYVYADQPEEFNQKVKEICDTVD
NOD2-RIPK2 inh: NOD2-RIPK2 binding disruptors in cells, primary screen, fluorescence, CHO cells, BLA complementation. CCF4 ratio. 360,000 tested, 0.38% active. Receptor-interacting serine/threonine-protein kinase 2 (Homo sapiens), O43353. AID 624267, 2012. inhibition, % at 4.98 µM; in the data active = inhibition above about 21%;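 note: 0% = vehicle only and 100% = reference blocker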
B2AR ag: beta2AR agonists driving receptor internalization, primary screen, cell-based, FAP fluorogen, flow cytometry. Am2.2-beta2AR cells. response, % (concentration not given with the values). 340,000 tested, 0.43% active. AID 504454, 2011;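 active = response above a set limit, near 3 SD of response in nonfluorescent compounds, cut at about 42% in these data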
Dynein confirm: dynein cargo transport inhibitors, GR-EGFP translocation, confirmation, imaging, high-content imaging, GR-EGFP cells | 1,000 tested, 69% active | calls only at 20 µM | shares compounds with Dynein transport | 3617.4 GR-EGFP nuclear translocation imaging, dexamethasone-induced;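 active = inhibition of receptor movement into the nucleus at or above a set limit in both runs, with normal cell brightness and cell count; inconclusive = limit reached in only one run, brightness and count normal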;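 note: dexamethasone at 1 µM final in well for 30 min; nuclear minus cytoplasmic GR-EGFP mean intensity difference in channel 2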
* hit, by the source's call; i = inactive; ? = inconclusive; · = not tested or not shown; + = active, no number.

SMILES	Dynein transport	TLR4 MyD88 comp	TLR9-MyD88 inh	ABHD5 PLIN5 PPI	NOD2-RIPK2 inh	B2AR ag	Dynein confirm
Cc1cc(C)c(NC(=O)CN(C)C(=O)CCN2C(=O)C3CCCCC3C2=O)c(C)c1 (configuration not stated)	·	·	7	4	-1	·	·
CC(C)CC(=O)/C=C/n1c(=S)oc2ccccc21	-4*	2	-16	3	-1	49*	+
CC(C)Cn1c([N+](=O)[O-])nc2c1c(=O)[nH]c(=O)n2C	-7.3*	·	1	-7	5	9	+
CC(Sc1nc2ccccc2c(=O)n1CC1CCCO1)C(=O)Nc1ccc(S(N)(=O)=O)cc1 (configuration not stated)	·	·	-1	17	-2	-12	·
COc1ccc(C(=O)/C=C/C(=O)N(CC(=O)NC2CCCCC2)Cc2ccccc2)c(O)c1	-4.6*	19	-2	9	7	111*	+
CC(=O)/C=C/n1c(=S)oc2ccccc21	-4.1*	16	·	·	·	·	+
Nc1nc2ccc(S(=O)(=O)N3CCCCC3)cc2s1	-4.1*	0	2	-9	15	7	i
CC1CCCC(NC(=O)CN2C(=O)NC(c3ccccc3)(c3ccccc3)C2=O)C1C (configuration not stated)	·	·	7	-2	2	-3	·
CCn1nc(C)cc1C(=O)Sc1cccc(Br)c1	-4*	·	0	-6	-11	-1	+
O=C1c2ccccc2C(=O)N1CC(O)COc1cccc2ccccc12 (configuration not stated)	·	·	·	10	3	·	·
Cc1nc([N+](=O)[O-])c(Br)n1Cc1ccccc1	-5.9*	·	-2	15	-3	12	+
O=C(Oc1oc(-c2ccco2)nc1C=Nc1ccccc1)c1ccoc1	-4*	4	-5	-4	-8	0	+
CCc1cc(OCCCCNCc2ccccc2)ccc1Cl	-6.9*	10	-10	17	3	-2	i
COc1ccc(C(CCN2CCOCC2)c2c(O)cc(OC)cc2OC)cc1 (configuration not stated)	-0.26	·	-5	3	-6	-1	·
Cc1ccc2sc(N(CCN(C)C)C(=O)c3ccc4ccccc4c3)nc2c1C	·	·	6	6	4	0	·
COC(=O)c1cc(=O)n(Cc2ccc(F)cc2)c(=Nc2ccccc2)s1	-4.6*	·	6	4	0	25	+
CC(=O)Nc1ccccc1C	·	·	-8	-9	-16	5	·
COc1ccc(C2CC(c3cccs3)=NN2c2ccc(C=O)cc2)cc1 (configuration not stated)	-9.6	-33	·	·	·	·	i
COc1ccc(Cn2c(SCc3ccc(C)cc3)nc3cc(OC)c(OC)cc3c2=N)cc1Cl	0.2	-5	3	3	5	·	·
O=C1NC[C@H](CCCCN2C[C@@H](Cc3ccccc3)N(CCC3CCCCC3)C(=O)C2=O)N(CCC2CCCCC2)C1=O	·	·	·	2	-6	·	·
Cc1ccccc1NC(=O)COC(=O)c1ccc(S(C)(=O)=O)c([N+](=O)[O-])c1	-4.4*	18	13	10	7	16	+
O=C(/C=C/c1ccccn1)c1cc(Br)ccc1O	-4.8*	·	-1	10	10	3	+
Cc1c2cnn(CC(=O)N3CCOCC3)c(=O)c2c(C)n1Cc1ccc(F)cc1	·	·	·	1	4	·	·
C#Cc1ccc(NC(=O)C2(C)CCN2C(=O)C2(c3ccccc3)CCCC2)cc1 (configuration not stated)	·	·	·	-6	-18	·	·
COc1cccc(Oc2nnnn2-c2ccccc2)c1	0.077	10	-5	-1	-125	-1	·
SMILES	Dynein transport	TLR4 MyD88 comp	TLR9-MyD88 inh	ABHD5 PLIN5 PPI	NOD2-RIPK2 inh	B2AR ag	Dynein confirm
CCN(c1ccccc1)S(=O)(=O)c1cccc(C(=O)OCC(=O)Nc2ccc(NC(C)=O)cc2)c1	·	·	-4	3	0	-6	·
O=C(O)CC1CC(O)CCC1=O (configuration not stated)	·	·	·	2	-10	·	·
CCOc1ccc(CN(C)C(=O)CCl)cc1	-5.6*	4	-6	2	-8	-7	+
CC(=O)n1cc(C(C[N+](=O)[O-])SCCN)c2ccccc21 (configuration not stated)	-3.8*	17	-4	-11	-1	76*	i
CCC(=O)N1CCN(c2ccc(Cl)cc2NC(=O)c2ccc([N+](=O)[O-])o2)CC1	·	·	-6	0	-2	-13	·
O=C(Nc1nnc([C@H]2C[C@H](O)[C@@H](CO)O2)s1)Nc1cccc(Cl)c1Cl	·	·	·	4	-7	·	·
Cc1nn(C)c(C)c1NC(=O)c1cc2nc(-c3ccco3)cc(C(F)(F)F)n2n1	0.21	4	-5	3	-6	-11	·
O=[N+]([O-])c1cnccc1-n1nnc2ccccc21	·	·	·	-2	0	·	·
CCOC(=O)C1CCN(C(=O)Nc2ccc3nc(-c4ccco4)c(-c4ccco4)nc3c2)CC1	-4.5*	17	14	31*	4	20	i
CCCCN1CC(N2CCN(Cc3ccccc3)CC2)CS1(=O)=O (configuration not stated)	·	·	·	-7	-9	·	·
CSC(SC)=C(C#N)C(=O)c1ccccc1	-4.8*	·	-10	-4	1	70*	+
COc1ccc(OCc2cc(C(=O)N(C)C(C)c3ccon3)no2)c(Cl)c1 (configuration not stated)	·	·	-2	6	5	0	·
O=C(NC(=S)Nc1nc2c(s1)CSc1ccccc1-2)c1ccccc1	-3.5*	1	-3	7	-3	1	i
Cc1ccc(Cn2cc(/C=N/Nc3ccc([N+](=O)[O-])cn3)c3ccccc32)cc1	-4.6	12	19	-3	10	-75	+
Cc1ccc(C2C3CSCC=C3C(C#N)=C(N)C2(C#N)C#N)cc1 (configuration not stated)	-4.1*	-6	6	7	-1	13	i
COC(CN(C(=O)CCl)C(C(=O)NC1CCCCC1)c1ccccc1C)OC (configuration not stated)	-1.9	9	-10	0	-6	6	·
COC(=O)C1=C(C)N(Cc2ccc(C)cc2)C(=O)/C1=C\c1cc(OC)c(OC)c(OC)c1	-3.5*	10	-11	16	0	16	+
O=C(/C=C/c1ccco1)Nc1ccccc1N1CCCC1	-3.6*	-13	-4	5	2	3	i
